For eleven molecules, IC50 results are on record in ChEMBL document CHEMBL1240461, “Regioselective synthesis and molecular modeling study of vasorelaxant active 7,9-dioxa-1,2-diaza-spiro[4.5]dec-2-ene-6,10-diones” (Eur J Med Chem, 2010).

The test system of the assay is Aorta. Put plainly: Vasorelaxant activity in Wistar rat thoracic aortic ring assessed as inhibition of norepinephrine hydrochloride-induced contraction. Format: functional, tissue-based. Summed up: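 Isolated thoracic aortic rings from male Wistar rats, stabilised at 2 g resting tension for 2 h. Controls used DMSO alone at matching concentrations. IC50 is the concentration giving 50% reduction of maximal norepinephrine contracture, from a best-fit line.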

For the molecule `CC1(C)OC(=O)C2(C(=O)O1)C(c1cccs1)C(c1ccccc1)=NN2c1ccccc1` (stereo unspecified), the IC50 (as a rule, the concentration that inhibits the measured activity by half) came to 585 µM.

Consider `COc1ccc(C2C(c3ccccc3)=NN(c3ccccc3)C23C(=O)OC(C)(C)OC3=O)cc1` (stereo unspecified), for which the IC50 turned out to be 500 µM.

Regarding `CC1(C)OC(=O)C2(C(=O)O1)C(c1ccc(Cl)cc1)C(c1ccccc1)=NN2c1cccc(Cl)c1` (stereo unspecified), the half-inhibitory concentration (IC50) stood at 448 µM.

Turning to `CN(C)c1ccc(C2C(c3ccccc3)=NN(c3cccc(Cl)c3)C23C(=O)OC(C)(C)OC3=O)cc1` (stereo unspecified), the IC50 is 430 µM.

With `CC1(C)OC(=O)C2(C(=O)O1)C(c1cccs1)C(c1ccccc1)=NN2c1cccc(Cl)c1` (stereo unspecified), the IC50 came to 321 µM.

With `Cc1ccc(C2C(c3ccccc3)=NN(c3ccccc3)C23C(=O)OC(C)(C)OC3=O)o1` (stereo unspecified), the concentration for half-maximal inhibition (IC50) was determined as 719 µM.

As to `CC1(C)OC(=O)C2(C(=O)O1)C(c1ccc(F)cc1)C(c1ccccc1)=NN2c1cccc(Cl)c1` (stereo unspecified), the IC50 came to 643 µM.

With `COc1ccc(C2C(c3ccccc3)=NN(c3cccc(Cl)c3)C23C(=O)OC(C)(C)OC3=O)cc1` (stereo unspecified), the half-maximal inhibitory concentration (IC50) stood at 325 µM.

Take `Cc1ccc(C2C(c3ccccc3)=NN(c3cccc(Cl)c3)C23C(=O)OC(C)(C)OC3=O)o1` (stereo unspecified): the IC50 was 729 µM.

For `CC1(C)OC(=O)C2(C(=O)O1)C(c1ccc(F)cc1)C(c1ccccc1)=NN2c1ccccc1` (stereo unspecified), the IC50 came out at 1470 µM.

As to `CC1(C)OC(=O)C2(C(=O)O1)C(c1ccc(Cl)cc1)C(c1ccccc1)=NN2c1ccccc1` (stereo unspecified), the half-maximal inhibitory concentration (IC50) amounted to 590 µM.
